14 compounds from ChEMBL document CHEMBL1124349, “Novel benzodiazepine receptor partial agonists: oxadiazolylimidazobenzodiazepines” (J Med Chem, 1989) can be followed below.

As usually defined, the IC50 is the concentration at which inhibition is half-maximal. A higher IC50 goes with weaker potency.

The target in test [1] is GABA-A receptor; anion channel. Description: Inhibition of [3H]-Ro- 15-1788 binding to GABA-A benzodiazepine receptor of rat cortical membranes. The test is classed as cell membranes, Membrane. Summed up: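 Rat (Sprague–Dawley, 250-300 g) cortical membranes, water-washed and frozen at -20 °C ≥18 h, then washed repeatedly in Krebs/HEPES pH 7.4. Incubated with 0.2-0.5 mg protein, [3H]-Ro 15-1788 (5 nM stock added), 10^-4 M nipecotic acid, 30 °C for 60 min. Nonspecific binding with 3 μM clonazepam. Filtration, scintillation counting.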

Test [2] has as its target GABA-A receptor; anion channel (Rattus norvegicus) (UniProt O09028+P15431+P18506+P18508+P19969+P20236+P23574+P23576+P28471+P28473+P30191+P62813+P63079+P63138+Q91ZM7+Q9ES14). As to the kind of experiment: Ratio of binding affinity to the GABA-A receptor in the presence and absence of GABA. The test is classed as protein-complex assay. Summed up:
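[3H]-Ro 15-1788 displacement in washed rat cortical membranes (Krebs/HEPES pH 7.4, nipecotic acid 10^-4 M, 30 °C, 60 min) run with and without GABA at 0.3 mM. Nonspecific binding was defined by 3 μM clonazepam, and read-out was filtration with scintillation counting. The value is the ratio of the affinities obtained with GABA and without it.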

In test [3] the target is GABA-A receptor; anion channel. As to the kind of experiment: Inhibition of radiolabeled antagonist [3H]-Ro- 15-1788 binding to benzodiazepine receptor from rat cortical membranes. The class given is cell membranes, Membrane. In a few lines: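 Rat (Sprague–Dawley, 250-300 g) cortical membranes, water-washed and frozen at -20 °C ≥18 h, then washed repeatedly in Krebs/HEPES pH 7.4. Nonspecific binding with 3 μM clonazepam. Filtration, scintillation counting.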

SMILES strings stand for the structures.

In test [1], `Cc1noc(-c2ncn3c2CN=C(c2ccccc2)c2ccccc2-3)n1` showed an IC50 of 24 nM. The GABA shift in test [2] is 1.94.

For `CCc1noc(-c2ncn3c2CN=C(c2ccccc2)c2c(Cl)cccc2-3)n1`, the IC50 in test [3] came to 4.1 nM. Moreover, the GABA shift in test [2] turned out to be 2.21.

`CC(C)c1noc(-c2ncn3c2CN(C)C(=O)c2c(Cl)cccc2-3)n1` displayed a 50% inhibitory concentration (IC50) in test [3] of 14 nM. Besides, the GABA shift in test [2] was 1.86.

Consider `CCCc1noc(-c2ncn3c2CN(C)C(=O)c2ccccc2-3)n1`, for which, in test [3], the IC50 was found to be 120 nM. In addition, in test [2], the GABA shift was found to be 2.08.

In test [3], `Cc1nc(-c2ncn3c2CN(C)C(=O)c2c(F)cccc2-3)no1` registered a half-inhibitory concentration (IC50) of 11 nM. The GABA shift in test [2] came to 1.65.

With `Cc1noc(-c2ncn3c2CN=C(c2ccccc2Cl)c2ccccc2-3)n1`, the IC50 in test [3] came out at 31 nM. In test [2], the GABA shift was 1.29.

`Cc1nc(-c2ncn3c2CN=C(c2ccccc2)c2c(Cl)cccc2-3)no1`: the IC50 in test [3] worked out at 1.3 nM. In addition, the GABA shift in test [2] was 1.44.

In the case of `Cc1noc(-c2ncn3c2CN(C)C(=O)c2c(F)cccc2-3)n1`, the IC50 in test [3] turned out to be 22 nM. In test [2], the GABA shift is 1.85.

For the compound `Cc1noc(-c2ncn3c2CN=C(c2ccccc2)c2c(F)cccc2-3)n1`, the half-inhibitory concentration (IC50) in test [3] was determined as 8.3 nM. The GABA shift in test [2] was found to be 1.84.

In test [3], `CCc1nc(-c2ncn3c2CN=C(c2ccccc2)c2c(Cl)cccc2-3)no1` displayed a half-inhibitory concentration (IC50) of 2.8 nM. The GABA shift in test [2] turned out to be 1.65.

The compound `CCCc1nc(-c2ncn3c2CN(C)C(=O)c2cc(F)ccc2-3)no1` had a concentration for half-maximal inhibition (IC50) in test [3] of 27 nM. Moreover, the GABA shift in test [2] worked out at 1.96.

Take `CCc1nc(-c2ncn3c2CN=C(c2ccccc2Cl)c2ccccc2-3)no1`: the IC50 in test [3] was 13 nM. The GABA shift in test [2] was 1.48.

`CCc1nc(-c2ncn3c2CN=C(c2ccccc2)c2c(F)cccc2-3)no1` had a concentration for half-maximal inhibition (IC50) in test [3] of 7.5 nM. Moreover, the GABA shift in test [2] came to 1.82.

Turning to `Cc1nc(-c2ncn3c2CN=C(c2ccccc2Cl)c2cc(Cl)ccc2-3)no1`, the IC50 in test [3] stood at 20 nM. Further, the GABA shift in test [2] was found to be 1.83.
